The values that follow come from ChEMBL document CHEMBL2321858, “1,2,3,4,6-Penta-O-galloyl-β-D-glucopyranose inhibits angiogenesis via inhibition of capillary morphogenesis gene 2” (J Med Chem, 2013).

Active and inactive are the calls of the source. No cut-off for these calls is given here. Some results are limits rather than exact numbers.

For data set [1], the target named is Anthrax toxin receptor 2 (Homo sapiens, UniProt P58335, C175A/R40C). Put plainly: Inhibition of CMG2 (40 to 217) C175A and R40C double mutant (unknown origin) interaction to full length PA E733C mutant expressed in Escherichia coli by FRET assay.
Sequence of Anthrax toxin receptor 2 (P58335 34-489 R40C/C175A limits assumed): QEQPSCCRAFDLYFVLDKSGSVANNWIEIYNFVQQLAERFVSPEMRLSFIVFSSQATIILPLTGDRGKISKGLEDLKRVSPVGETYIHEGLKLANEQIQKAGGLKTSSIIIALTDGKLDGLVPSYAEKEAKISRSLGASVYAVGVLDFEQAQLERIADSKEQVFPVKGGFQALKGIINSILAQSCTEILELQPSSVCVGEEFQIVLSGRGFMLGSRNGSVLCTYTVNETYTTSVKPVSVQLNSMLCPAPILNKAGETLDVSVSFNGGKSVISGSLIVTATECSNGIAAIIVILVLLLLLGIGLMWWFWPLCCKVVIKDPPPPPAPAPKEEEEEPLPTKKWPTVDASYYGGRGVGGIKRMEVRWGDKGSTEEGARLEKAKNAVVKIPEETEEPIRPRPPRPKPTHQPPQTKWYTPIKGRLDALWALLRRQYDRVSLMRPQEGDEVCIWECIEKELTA
Data set [2] in a line: Cmax in C57BL/6J mouse at 20 mg/kg, ip after 6 to 24 hrs. In kind it is ADME, organism-based. More on the design: dose 20 mg/kg, route intraperitoneal. To be noted: in vivo.
In data set [3] the test system is Mus musculus. Put plainly: Toxicity in C57BL/6J mouse assessed as weight loss at 20 mg/kg, po or 10 mg/kg, ip measured on day 5. It is filed as organism-based. To be noted: in vivo.
The test system of data set [4] is Mus musculus. Briefly: Antiangiogenic activity in C57BL/6J mouse assessed as bFGF-induced angiogenesis at 20 mg/kg, po or 10 mg/kg, ip measured on day 5 by corneal micropocket assay. In kind it is functional, organism-based. To be noted: Cornea. In short, it runs like this:
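bFGF pellet (80 ng) implanted in cornea; groups of five mice dosed daily from implantation day, either 20 mg/kg by oral gavage in 5% ethanol or 10 mg/kg/day IP in 2.5% DMSO/5% Cremaphor EL/5% Tween-80/7.5% N-methyl-2-pyrrolidone/0.9% NaCl; vehicle-only controls. Vascular response area measured by slit lamp on postoperative day 5, typically 10 eyes per group.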

Data set [5] is described as follows: Antiangiogenic activity in HMVEC assessed as inhibition of endothelial cell migration after 4 hrs by stereomicroscopic analysis. In kind it is functional, cell-based. Conditions: Homo sapiens. In short, it runs like this:
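HMVEC-d (EGM-2, used before passage 7) resuspended in EBM with 0.1% BSA, 20,000 cells on fibronectin-coated 8.0 μm-pore polycarbonate transwells; migration toward full (5%) serum media ± compound for 4 h. Non-migrated cells swabbed off, membranes fixed and Diff-Quick stained. Data normalized to untreated control; two independent experiments, n=3 each; IC50 from binding isotherm fit.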

For data set [6], the system named is Mus musculus. Put plainly: Toxicity in C57BL/6J mouse assessed as behavioral abnormalities at 20 mg/kg, po or 10 mg/kg, ip measured on day 5. In kind it is organism-based. Conditions: in vivo.
A short description of data set [7]: Cytotoxicity against HMVEC at 1 to 30 uM after 24 to 72 hrs by fluorescence assay. Conditions: human. In short, it runs like this:
(§1)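 HMVEC-d (EGM-2, before passage 7) seeded at 2000 cells/well, medium swapped after attachment for EGM-2 ± compound; grown 1 or 3 days, then quantified by Cyquant fluorescence. Fold-proliferation = experimental readout / day-0 ethanol-fixed wells; normalized to untreated wells. Four independent experiments, n=4 wells each; t-test with Bonferroni correction.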

A short description of data set [8]: Cytostatic toxicity against HMVEC at 1 to 30 uM after 24 to 72 hrs by fluorescence assay. To be noted: human. Summed up:
as §1

The test system of data set [9] is Mus musculus. Briefly: Toxicity in C57BL/6J mouse assessed as hunched posture at 20 mg/kg, po or 10 mg/kg, ip measured on day 5. In kind it is organism-based. Conditions: in vivo.

Consider `Oc1cc(O)c2c(c1)O[C@H](c1ccc(O)c(O)c1)[C@H](O)C2` [(-)-EPICATECHIN], for which the IC50 in data set [1] is > 300 µM.
As to `O=C(O)/C=C/c1ccc(O)c(O)c1` [CAFFEIC ACID], the IC50 in [1] was > 300 µM.
Regarding `COc1cc(/C=C/C(=O)CC(=O)/C=C/c2ccc(O)c(OC)c2)ccc1O` [CURCUMIN], the IC50 in data set [1] was > 300 µM.
For `O=C(O)CCc1ccc(O)c(O)c1` [DIHYDROCAFFEIC ACID], in data set [1], the IC50 is > 300 µM.
Regarding `NCCc1ccc(O)c(O)c1` [DOPAMINE], in [1], the concentration for half-maximal inhibition (IC50) was > 300 µM.
Consider `Oc1cc(O)c2c(c1)O[C@H](c1cc(O)c(O)c(O)c1)[C@H](O)C2` [EPIGALLOCATECHIN], for which the IC50 in [1] was > 300 µM.
Consider `COC(=O)c1cc(O)c(O)c(O)c1` [GALLIC ACID METHYL ESTER], for which, in data set [1], the IC50 was > 300 µM.
As to `O=C(O)c1cc(O)c(O)c(O)c1` [GALLIC ACID], in [1], the 50% inhibitory concentration (IC50) was > 300 µM.
For the compound `COC(=O)c1ccc(O)c(O)c1` [METHYL PROTOCATECHUATE], the IC50 in data set [1] was > 300 µM.
Regarding `O=c1c(O)c(-c2cc(O)c(O)c(O)c2)oc2cc(O)cc(O)c12` [MYRICETIN], in [1], the IC50 is > 300 µM.
With `O=C(OC[C@H]1O[C@@H](OC(=O)c2cc(O)c(O)c(O)c2)[C@H](OC(=O)c2cc(O)c(O)c(O)c2)[C@@H](OC(=O)c2cc(O)c(O)c(O)c2)[C@@H]1OC(=O)c1cc(O)c(O)c(O)c1)c1cc(O)c(O)c(O)c1` [PENTAGALLOYL GLUCOSE], the maximum concentration (Cmax) in data set [2] is < 1000 nM. Further, the Activity result in data set [3], in [6], in data set [7], in data set [8] and in data set [9] was “Non-toxic” throughout. For the same compound, in data set [4], the inhibition result was “Active”. Further, the figures for the IC50 in data set [5] and in data set [1] were 820 nM and 0.3 µM, respectively.
In the case of `CCCOC(=O)c1cc(O)c(O)c(O)c1` [PROPYL GALLATE], the half-inhibitory concentration (IC50) in [1] is > 300 µM.
On to `O=C(O)c1ccc(O)c(O)c1` [PROTOCATECHUIC ACID], for which, in data set [1], the IC50 was > 300 µM.
Take `O=c1c(O)c(-c2ccc(O)c(O)c2)oc2cc(O)cc(O)c12` [QUERCETIN]: in [1], the 50% inhibitory concentration (IC50) was > 300 µM.
On to `O=C(OC[C@H]1O[C@@H](OC(=O)c2cc(O)c(O)c(OC(=O)c3cc(O)c(O)c(O)c3)c2)[C@H](OC(=O)c2cc(O)c(O)c(OC(=O)c3cc(O)c(O)c(O)c3)c2)[C@@H](OC(=O)c2cc(O)c(O)c(OC(=O)c3cc(O)c(O)c(O)c3)c2)[C@@H]1OC(=O)c1cc(O)c(O)c(OC(=O)c2cc(O)c(O)c(O)c2)c1)c1cc(O)c(O)c(OC(=O)c2cc(O)c(O)c(O)c2)c1` [TANNIC ACID], for which the IC50 in data set [1] is > 300 µM.
Regarding `COc1cc(C(=O)O)ccc1O` [VANILLIC ACID], the IC50 in data set [1] was > 300 µM.
